Data on 30 compounds can be found in ChEMBL document CHEMBL1148001 (Bioorg Med Chem Lett, 2007).

pIC50: −log10 of the molar value. A value given as a limit tells only on which side of the number the result lay.

Data set [1] has as its target Dipeptidyl peptidase 8 (Homo sapiens, UniProt Q6V1X1). Description: Inhibition of DPP8 activity.
The target in data set [2] is Dipeptidyl peptidase 9 (Homo sapiens, UniProt Q86TI2). Description: Inhibition of DPP9 activity.
A short description of data set [3]: Clearance in rat at 1 mg/kg, iv or 2 mg/kg, po. Type of data set: ADME, organism-based. Conditions: in vivo. The method in brief: (§1)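 Rats received the inhibitor at 1 mg/kg iv and 2 mg/kg po. Values reported are clearance (mL/min/kg), half-life (h), oral AUC normalized to dose (μM h kg mg⁻¹) and oral bioavailability F (%).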
Data set [4] in a line: Half life in rat at 1 mg/kg, iv or 2 mg/kg, po. The note with it: in vivo. The format is ADME, organism-based. Summed up:
as §1

Data set [5] can be described thus: Oral bioavailability in rat at 2 mg/kg. Type of data set: ADME, organism-based. Conditions: in vivo. The method in brief:
as §1

Chain of Dipeptidyl peptidase 8 (Q6V1X1 whole entry): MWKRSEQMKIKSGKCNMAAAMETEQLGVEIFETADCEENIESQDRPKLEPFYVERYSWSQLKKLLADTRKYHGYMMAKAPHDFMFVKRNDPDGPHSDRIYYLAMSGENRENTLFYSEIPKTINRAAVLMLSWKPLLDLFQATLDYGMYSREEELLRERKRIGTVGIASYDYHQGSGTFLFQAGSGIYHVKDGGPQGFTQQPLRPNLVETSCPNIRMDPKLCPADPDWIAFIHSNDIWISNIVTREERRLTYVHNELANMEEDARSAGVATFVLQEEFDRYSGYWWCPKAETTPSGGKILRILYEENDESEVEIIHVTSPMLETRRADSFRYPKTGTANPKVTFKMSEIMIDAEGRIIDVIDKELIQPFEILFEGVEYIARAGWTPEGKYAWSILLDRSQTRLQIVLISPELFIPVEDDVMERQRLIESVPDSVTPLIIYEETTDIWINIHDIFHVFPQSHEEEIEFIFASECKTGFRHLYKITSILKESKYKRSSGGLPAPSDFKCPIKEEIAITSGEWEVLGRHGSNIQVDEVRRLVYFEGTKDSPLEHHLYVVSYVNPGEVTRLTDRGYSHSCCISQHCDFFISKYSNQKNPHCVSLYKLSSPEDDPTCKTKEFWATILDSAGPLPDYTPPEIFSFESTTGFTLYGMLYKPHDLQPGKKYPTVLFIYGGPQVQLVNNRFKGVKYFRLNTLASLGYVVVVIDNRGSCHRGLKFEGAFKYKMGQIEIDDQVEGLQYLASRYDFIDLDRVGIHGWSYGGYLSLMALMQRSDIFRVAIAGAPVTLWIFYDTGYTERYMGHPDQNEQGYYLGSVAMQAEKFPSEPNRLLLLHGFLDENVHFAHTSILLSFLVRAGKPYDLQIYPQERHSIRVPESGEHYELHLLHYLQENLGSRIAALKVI
Chain of Dipeptidyl peptidase 9 (Q86TI2 whole entry): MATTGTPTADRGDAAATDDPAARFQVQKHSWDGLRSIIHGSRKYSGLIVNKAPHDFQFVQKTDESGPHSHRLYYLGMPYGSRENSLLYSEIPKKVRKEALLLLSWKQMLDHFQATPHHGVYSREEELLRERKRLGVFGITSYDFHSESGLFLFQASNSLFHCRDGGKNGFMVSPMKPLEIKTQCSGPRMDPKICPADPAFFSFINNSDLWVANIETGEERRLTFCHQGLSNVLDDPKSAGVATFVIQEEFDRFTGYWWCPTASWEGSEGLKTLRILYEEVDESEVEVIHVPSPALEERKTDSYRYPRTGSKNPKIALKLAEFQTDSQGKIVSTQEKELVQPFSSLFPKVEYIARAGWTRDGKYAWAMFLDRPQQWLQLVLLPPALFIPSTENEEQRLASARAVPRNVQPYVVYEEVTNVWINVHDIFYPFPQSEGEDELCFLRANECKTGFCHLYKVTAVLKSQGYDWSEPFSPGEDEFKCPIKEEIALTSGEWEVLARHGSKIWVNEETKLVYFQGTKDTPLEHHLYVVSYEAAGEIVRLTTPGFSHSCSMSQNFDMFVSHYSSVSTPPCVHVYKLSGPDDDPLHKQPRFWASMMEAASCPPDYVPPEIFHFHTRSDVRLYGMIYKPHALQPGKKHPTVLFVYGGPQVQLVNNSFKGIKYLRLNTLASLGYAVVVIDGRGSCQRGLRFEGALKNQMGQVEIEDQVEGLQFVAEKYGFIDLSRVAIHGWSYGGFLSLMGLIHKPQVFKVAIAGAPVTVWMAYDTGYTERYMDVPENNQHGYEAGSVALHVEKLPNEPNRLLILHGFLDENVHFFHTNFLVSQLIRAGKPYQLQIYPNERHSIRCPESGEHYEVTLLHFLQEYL

Take `N[C@@H](CC(=O)N1CCn2c(nnc2C(F)(F)F)C1)Cc1ccc(C(F)(F)F)cc1`: the pIC50 in data set [1] and in data set [2] was under 4.00 in each case.

For the compound `N[C@@H](CC(=O)N1CCn2c(CO)nnc2C1)Cc1cc(F)ccc1F`, the pIC50 in data set [1] and in data set [2] was under 4.00 each time.

For the compound `N[C@@H](CC(=O)N1CCn2c(nnc2C(F)(F)F)C1)Cc1c(F)c(F)c(F)c(F)c1F`, the pIC50 in data set [1] and in data set [2] was under 4.00 in each case.

In data set [2], `N[C@@H](CC(=O)N1CCn2c(nnc2-c2ccc(F)cc2F)C1)Cc1cc(F)ccc1F` showed a pIC50 of 4.24.

In data set [3], `N[C@@H](CC(=O)N1CCn2c(nnc2C(F)(F)F)C1)Cc1ccc(Cl)cc1Cl` came in with a clearance of 98 mL/min/kg. For the same compound, in data set [4], the half-life was 2.6 h. This compound came in with a bioavailability in data set [5] of 36%.

`N[C@@H](CC(=O)N1CCn2c(nnc2C2CC2)C1)Cc1cc(F)c(F)cc1F`: the pIC50 in data set [2] was under 4.00. The clearance in data set [3] is 68 mL/min/kg. Moreover, the half-life in data set [4] was 1.8 h. Besides, in data set [5], the bioavailability came out at 3%.

In turn, `N[C@@H](CC(=O)N1CCn2c(nnc2C(F)(F)F)C1)Cc1ccc(F)cc1` showed a pIC50 in data set [2] of under 4.00.

In the case of `N[C@@H](CC(=O)N1CCn2c(nnc2-c2ccc(F)cc2)C1)Cc1cc(F)ccc1F`, the pIC50 in data set [2] was under 4.00.

On to `CCOC(=O)c1nnc2n1CCN(C(=O)C[C@H](N)Cc1cc(F)ccc1F)C2`, for which the pIC50 in data set [2] is 4.11.

As to `N[C@@H](CC(=O)N1CCn2c(nnc2C(F)(F)F)C1)Cc1cc(Cl)ccc1Cl`, the pIC50 in data set [1] and in data set [2] was under 4.00 each time.

Regarding `N[C@@H](CC(=O)N1CCn2c(nnc2C(F)(F)F)C1)Cc1cc(F)cc(F)c1F`, the pIC50 in data set [1] and in data set [2] was under 4.00 throughout.

Turning to `N[C@@H](CC(=O)N1CCn2c(nnc2C(F)(F)F)C1)Cc1cccc(C(F)(F)F)c1`, the pIC50 in data set [1] and in data set [2] was under 4.00 throughout.

On to `N[C@@H](CC(=O)N1CCn2c(nnc2C(F)(F)F)C1)Cc1cccc(Cl)c1`, for which the pIC50 in data set [1] and in data set [2] was under 4.00 throughout.

In the case of `N[C@@H](CC(=O)N1CCn2c(nnc2C(F)(F)F)C1)Cc1c(F)cc(F)cc1F`, the pIC50 in data set [1] and in data set [2] was under 4.00 in each case.

In data set [2], `N[C@@H](CC(=O)N1CCn2c(nnc2C(F)(F)F)C1)Cc1ccccc1F` gave a pIC50 of under 4.00.

`N[C@@H](CC(=O)N1CCn2c(nnc2C(F)(F)F)C1)Cc1ccccc1Cl`: the pIC50 in data set [1] and in data set [2] was under 4.00 throughout.

Regarding `CCc1nnc2n1CCN(C(=O)C[C@H](N)Cc1cc(F)c(F)cc1F)C2`, the pIC50 in data set [2] was under 4.00. The clearance in data set [3] is 70 mL/min/kg. This compound returned a bioavailability in data set [5] of 2%.

With `N[C@@H](CC(=O)N1CCn2c(nnc2C(F)(F)F)C1)Cc1c(F)ccc(F)c1F`, the pIC50 in data set [1] and in data set [2] was under 4.00 each time.

The compound `N[C@@H](CC(=O)N1CCn2c(nnc2-c2ccncc2)C1)Cc1cc(F)ccc1F` gave a pIC50 in data set [2] of 4.08.

Consider `N[C@@H](CC(=O)N1CCn2c(nnc2C(F)(F)F)C1)Cc1ccc(Cl)c(Cl)c1`, for which the pIC50 in data set [1] and in data set [2] was under 4.00 in each case.

Compound `CC(C)(C)NC(=O)c1nnc2n1CCN(C(=O)C[C@H](N)Cc1cc(F)c(F)cc1F)C2` gave a pIC50 in data set [2] of under 4.00.

For the compound `N[C@@H](CC(=O)N1CCn2c(nnc2C(F)(F)F)C1)Cc1cc(F)c(Cl)cc1F`, in data set [2], the pIC50 is under 4.00. This compound also returned a clearance in data set [3] of 58 mL/min/kg. Besides, in data set [4], the half-life was 2.1 h. This compound also had a bioavailability in data set [5] of 54%.

For `N[C@@H](CC(=O)N1CCn2c(nnc2C(F)(F)F)C1)Cc1cc(F)c(F)cc1F` [SITAGLIPTIN], in data set [3], the clearance was determined as 60 mL/min/kg. In data set [5], this compound registered a bioavailability of 76%.

Turning to `N[C@@H](CC(=O)N1CCn2c(nnc2C(F)(F)F)C1)Cc1cc(F)c(F)cc1Cl`, the pIC50 in data set [1] and in data set [2] was under 4.00 throughout. The same compound showed a clearance in data set [3] of 78 mL/min/kg. In data set [4], this compound gave a half-life of 1.7 h. Further, in data set [5], the bioavailability was determined as 47%.

Turning to `N[C@@H](CC(=O)N1CCn2c(nnc2C(F)(F)F)C1)Cc1ccccc1C(F)(F)F`, the negative logarithm of the IC50 (pIC50) in data set [1] and in data set [2] was under 4.00 each time.

`N[C@@H](CC(=O)N1CCn2c(nnc2C(F)(F)F)C1)Cc1cc(Cl)ccc1F` showed a pIC50 in data set [1] of under 4.00. In data set [3], this compound gave a clearance of 99 mL/min/kg. Also, the half-life in data set [4] was 1.7 h. The compound also registered a bioavailability in data set [5] of 43%.

Consider `CCOC(=O)c1nnc2n1CCN(C(=O)C[C@H](N)Cc1cc(F)c(F)cc1F)C2`, for which the pIC50 in data set [1] was 4.66.

As for `N[C@@H](CC(=O)N1CCn2c(nnc2C(F)F)C1)Cc1cc(F)c(F)cc1F`, the pIC50 in data set [2] is under 4.00. The clearance in data set [3] is 66 mL/min/kg. The compound also gave a half-life in data set [4] of 1.3 h. The compound further displayed a bioavailability in data set [5] of 39%.

In data set [2], `N[C@@H](CC(=O)N1CCn2c(nnc2C(F)(F)F)C1)Cc1ccc(F)cc1F` showed a pIC50 of under 4.00.

As to `N[C@@H](CC(=O)N1CCn2c(nnc2C(F)(F)F)C1)Cc1cccc(F)c1`, the pIC50 in data set [1] and in data set [2] was under 4.00 throughout.

As usually defined, the pIC50 is −log10 of the IC50, conventionally taken in molar units. The low end stands for a large IC50, the high end for a small IC50. Usually half-life stands for the time in which the quantity being followed falls by half. Higher therefore signals slow decline. In general, bioavailability refers to the share of a dose that reaches the circulation, judged against a reference dose that is usually intravenous. Low values mean poor availability, high ones good availability.
